IC50 data for two molecules are collected here from ChEMBL document CHEMBL3091376, “Design, synthesis and in vitro anticancer evaluation of 4,6-diamino-1,3,5-triazine-2-carbohydrazides and -carboxamides” (Bioorg Med Chem Lett, 2013).

A short description of assay [1]: Growth inhibition of human MCF10A cells after 72 hrs by CellTiter-Blue assay. The format is cell-based. To be noted: MCF-10A. The method in brief:
(§1)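 CellTiter-Blue viability assay after 72 h exposure to test compound. IC50 (μM) reported as the mean of triplicates with standard deviation. Some values are approximate owing to low solubility in medium.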
(In general: Alamar Blue is a resazurin reagent that responds to reducing activity.)

Assay [2] has as its system MCF7. In words: Growth inhibition of human MCF7 cells after 72 hrs by CellTiter-Blue assay. It is filed as functional, cell-based. To be noted: MCF7, 72 h. The essentials:
as §1

The subject of assay [3] is MDA-MB-231. In words: Growth inhibition of human MDA-MB-231 cells after 72 hrs by CellTiter-Blue assay. The format is functional, cell-based. The conditions noted are these: MDA-MB-231, 72 h. The essentials: as §1

pIC50: −log10 of the molar value. Structures can show the parent of a compound that is named as a salt. Peptide text beside a SMILES is read from it. * marks the point of attachment. Cbz = O=C(OCc1ccccc1)*

Take `CC(C)C[C@@H](C=O)NC(=O)[C@H](CC(C)C)NC(=O)[C@H](CC(C)C)NC(=O)OCc1ccccc1` [MG-132] (Cbz-Leu-Leu-Leu-aldehyde): the pIC50 (in general, −log10 of the IC50, conventionally taken in molar units) is 6.54 in assay [1], 6.89 in assay [2] and 6.74 in assay [3].
For `COc1cccc2c1C(=O)c1c(O)c3c(c(O)c1C2=O)C[C@@](O)(C(=O)CO)C[C@@H]3O[C@H]1C[C@H](N)[C@H](O)[C@H](C)O1` [DOXORUBICIN HYDROCHLORIDE], in assay [1], the pIC50 is 5.95.
